Results on one compound are retold here after BindingDB's records for doi:10.1021/jm3006355 (Bar-Ilan University, 2012).

Each structure is given as a SMILES string.

The target in this test is P2Y purinoceptor 1 (Meleagris gallopavo, UniProt P49652). The test is described as follows: Agonist activity at turkey P2Y1R expressed in 1321N1 cells assessed as increase in intracellular calcium concentration by spectrofluorimetry. Put shortly: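 Cell suspensions were treated with nucleotide at various concentrations at 37 °C in 10 mM Hepes-buffered saline pH 7.4 with 1 mM CaCl2 and 1 mM MgCl2. Maximal [Ca2+]i rise was read by dual-excitation spectrofluorometry and fitted to give EC50. Three experiments on separate days.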
P2Y purinoceptor 1, sequence (P49652 whole entry): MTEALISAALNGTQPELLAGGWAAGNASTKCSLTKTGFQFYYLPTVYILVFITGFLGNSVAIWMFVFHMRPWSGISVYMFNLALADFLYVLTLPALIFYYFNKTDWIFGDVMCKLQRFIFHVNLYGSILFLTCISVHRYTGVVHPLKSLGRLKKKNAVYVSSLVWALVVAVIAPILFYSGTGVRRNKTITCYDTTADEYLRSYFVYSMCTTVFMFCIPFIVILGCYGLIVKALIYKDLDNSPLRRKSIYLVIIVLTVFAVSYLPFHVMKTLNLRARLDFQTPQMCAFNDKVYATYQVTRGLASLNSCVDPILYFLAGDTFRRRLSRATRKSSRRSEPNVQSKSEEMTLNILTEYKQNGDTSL

With `B[P@@](=O)(OC[C@H]1O[C@@H](n2cnc3c(N)nc(SC)nc32)[C@H](O)[C@@H]1O)OP(=O)(O)O`, the EC50 worked out at 34 nM.
